Hits are enriched below; roughly 2.6% of the tested compounds scored in any of these assays.
KCC2 mod = KCC2 cotransporter modulators, thallium flux, primary screen, cell-based, HEK293 KCC2, FluoZin-2 fluorescence, MLSMR | B-score of Tl+ flux slope (higher = more flux/activation; lower = inhibition) at 10 µM | KCC2 cells, thallium flux FluoZin-2 fluorescence | Solute carrier family 12 member 5 (Homo sapiens), Q9H2X9 | 190,000 tested, 2.2% active;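 active means thallium flux slope and its plate-corrected score both differing from the plate sample mean at a set confidence after two filtering rounds, in either direction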;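 further: slope of fluorescence scaled to starting intensity during 10 to 20 s after thallium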
CHT inh = inhibitors of human choline transporter CHT; B-score at 10 µM; AID 488975, 2010; 310,000 tested, 0.86% active; CHT-expressing cells, membrane potential dye, choline response; active compounds read low;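 active means B-score over 3 SD under the library average, and starting fluorescence ratio not unusually high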;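 further: choline stimulus applied at its EC90 after an EC20 pre-addition; B-score computed on integrated fluorescence ratio after choline addition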
Target sequence (Q9GZV3 whole entry, looked up): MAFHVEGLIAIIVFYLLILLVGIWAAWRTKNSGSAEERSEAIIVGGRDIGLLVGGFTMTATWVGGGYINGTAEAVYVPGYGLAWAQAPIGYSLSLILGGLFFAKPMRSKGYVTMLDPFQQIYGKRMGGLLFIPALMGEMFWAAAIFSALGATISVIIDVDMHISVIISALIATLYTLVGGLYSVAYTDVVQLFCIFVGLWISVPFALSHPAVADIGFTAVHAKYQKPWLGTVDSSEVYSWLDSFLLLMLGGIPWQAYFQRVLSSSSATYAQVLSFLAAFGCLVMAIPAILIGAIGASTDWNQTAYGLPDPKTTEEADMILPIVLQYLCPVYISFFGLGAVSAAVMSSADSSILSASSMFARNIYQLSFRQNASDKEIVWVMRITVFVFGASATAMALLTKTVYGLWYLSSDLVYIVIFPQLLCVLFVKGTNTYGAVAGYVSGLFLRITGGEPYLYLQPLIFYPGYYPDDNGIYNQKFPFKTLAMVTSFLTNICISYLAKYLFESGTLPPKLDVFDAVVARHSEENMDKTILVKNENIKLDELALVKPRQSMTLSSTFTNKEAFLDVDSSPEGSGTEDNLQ
CHT allo act = CHT positive allosteric modulators, primary screen, cell-based, membrane potential dye, choline EC20; High affinity choline transporter 1 (Homo sapiens), Q9GZV3; CHT-expressing cells; active compounds read high; LV-AA mutant CHT in HEK293 cells; B-score at 10 µM; 310,000 tested, 0.49% active;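 active means initial fluorescence not abnormally high and integrated response B-score, plate-corrected, over 3 SD above library mean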
Rad51 HR inh = human RAD51 strand exchange inhibitors, primary screen, biochemical, fluorescence. inhibition, % at 10 µM. 200,000 tested, 0.085% active. AID 1385, 2008. hRad51 DNA strand exchange, fluorescence dequenching;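 active means inhibition above 40% at the single screening dose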
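Assay system: Human Rad51 nucleoprotein filaments preassembled on unlabelled ssDNA | Reagent: Donor/quencher-labelled 47-bp dsDNA substrate | Doses: One concentration, 10 µM final | Times: 37 °C 15-min filament assembly, 30-min compound preincubation, 15-min exchange | Technique: Fluorescein emission 520 nm, excitation 485 nm | Benchmarks: Plate control and blank wells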
Of the large screens only hits and unclear results are named; the others gave an inactive call.

CCN1CCN(C(=O)CCNC(=O)Cn2cnc3ccccc3c2=O)CC1	none (no result: KCC2 mod, Rad51 HR inh)
CCC1(C)Nc2ccccc2C(=O)N1O (stereo not drawn)	Rad51 HR inh 41
CCOC(=O)c1c(NC(=S)NC)sc2c1CC(C)(C)SC2	KCC2 mod 37
CCCCc1cc(=O)oc2cc(C)cc(O)c12	none
Cc1cccc(OCC(=O)NCC(=O)N/N=C/c2cc(Br)ccc2OCc2ccccc2)c1	none
COC(=O)c1c(NC(=O)c2ccccc2)sc(C(=O)c2ccccc2)c1C	KCC2 mod 8.4
Cc1c(CCOC(=O)c2cccc([N+](=O)[O-])c2)sc[n+]1CC(=O)c1ccccc1	none
CC(=O)c1ccc(NC(=O)C(C)NCc2ccccc2Cl)cc1 (stereo not drawn)	none
CCn1c(NC(=O)C(C)C)c(-c2ccccc2)c(=O)c2ccccc21	none
Cc1[nH]n(-c2ccccc2)c(=O)c1C(c1ccc(O)c([N+](=O)[O-])c1)c1c(C)[nH]n(-c2ccccc2)c1=O	CHT inh -6.1
Cc1onc(-c2ccccc2Cl)c1C(=O)NC(=S)NCc1cccnc1	none
COc1ccc(O)c(C(=O)CC(=O)c2ccccc2)c1	KCC2 mod 22
CCOc1ccccc1N1CCN(C(=S)NC(=O)C23CC4CC(CC(C4)C2)C3)CC1	KCC2 mod 4.7
Cc1cc(C)[n+](-c2ccc(F)cc2)c2[nH]c(=O)[nH]c(=O)c12	none
CCCc1nnc(SCC(=O)NC2CC2)n1C	none (no result: KCC2 mod, Rad51 HR inh)
Oc1ccccc1Cc1c(O)ccc2ccccc12	none (no result: KCC2 mod, Rad51 HR inh)
COc1ccc(-c2csc(N(CCCN(C)C)C(=O)c3ccc(C)cc3)n2)cc1	none (no result: KCC2 mod, Rad51 HR inh)
Cc1nn(CCCC(=O)N2CCN(c3ccc(F)cc3)CC2)c(C)c1[N+](=O)[O-]	none
Cc1ccc(C)c(OCCC(=O)OCC(=O)Nc2cc(S(=O)(=O)N3CCOCC3)ccc2C)c1	none (no result: KCC2 mod, Rad51 HR inh)
CC(C)(CC(=O)O)CC(=O)N1CCN(c2cc(C(F)(F)F)nc3ccccc23)CC1	none (no result: KCC2 mod, Rad51 HR inh)
CCCn1nnnc1NC(=O)c1ccc2ccccc2c1	KCC2 mod 16
O=C(NC(=S)Nc1ccccc1)c1cc(-c2ccccc2)nc2ccccc12	KCC2 mod 18
S=c1[nH]nc(-c2ccc(Br)o2)n1Cc1ccccc1	KCC2 mod 3.4
O=Cc1coc2c(ccc3ccccc32)c1=O	CHT inh -6.5 (no result: KCC2 mod, Rad51 HR inh)
Cn1c(=O)[nH]c(=O)c2c1nc(N1CCN(Cc3ccccc3)CC1)n2CCSc1ncccn1	none (no result: KCC2 mod)
Clc1ccc(-c2c[n+](Cc3ccc(Cl)c(Cl)c3)c3n2CCC3)cc1	none (no result: CHT inh, CHT allo act)
Oc1ccc2ccccc2c1Br	Rad51 HR inh 43
COc1ccc(NC(=O)CSc2cccc3cccnc23)c(OC)c1	none (no result: Rad51 HR inh)
Cc1ccc2oc(=O)c3cc(C(=O)N4CCN(C(=O)c5ccco5)CC4)sc3c2c1	KCC2 mod -2.5 (no result: Rad51 HR inh)
Cc1ccc(C)c(OCc2cc(C(=O)N3CCOCC3)no2)c1	none (no result: KCC2 mod, Rad51 HR inh)
Cn1c(-c2ccncc2)nc2ccccc21	none (no result: KCC2 mod, Rad51 HR inh)
Cc1cc(N2CCCCC2)nc(N2CCOCC2)n1	none (no result: KCC2 mod)
O=C(Cn1nnc(-c2ccccc2F)n1)NCc1ccco1	Rad51 HR inh 44
O=C(NC1CCCC1)C(c1ccccc1)N(Cc1ccccc1)C(=O)c1csnn1 (stereo not drawn)	none (no result: KCC2 mod, Rad51 HR inh)
COc1ccc(C(C[N+](=O)[O-])c2c(C)[nH]n(-c3ccccc3)c2=O)cc1 (stereo not drawn)	none (no result: KCC2 mod, Rad51 HR inh)
CC(C)N(C(C)C)S(=O)(=O)c1ccc(NN)nc1	Rad51 HR inh 43
N#C/C(=N/Nc1ccc([N+](=O)[O-])cc1)C(=N)N1CCCCC1	none (no result: CHT inh, CHT allo act)
O=C(NC1CC1)C1CCN(C2CCN(C(=O)Cc3ccc4c(c3)OCO4)CC2)CC1	CHT inh -10
CCOc1ccccc1NC(=S)N1CCC(c2nc3ccccc3o2)CC1	none
S=c1[nH]nc(CSc2nc3ccccc3s2)n1C1CCCCC1	KCC2 mod 30
Cc1ccc(-c2cc(C(=O)Nc3ccccn3)c3ccccc3n2)o1	none
COc1ccc(Cn2c(CCC(=O)Nc3ccc(C)c(C)c3)nc3cccnc32)cc1	none
CC1CCN(c2ccc(NC(=S)NC(=O)c3ccco3)cc2)CC1	KCC2 mod 25
CCOC(=O)C1CCN(C(=O)COc2ccc(Br)cc2Br)CC1	none
COc1ccc(CC(=O)NCC2CCCN(Cc3cc(OC)cc(OC)c3)C2)cc1 (stereo not drawn)	none (no result: KCC2 mod, Rad51 HR inh)
CC[n+]1c(C)sc2sc3ccccc3c21	CHT allo act 13 (no result: KCC2 mod)
CCOC(=O)Cn1c(=O)c2c(nc(N3CCCCC3)n2Cc2ccccc2)n(C)c1=O	Rad51 HR inh 44
CC1=C(C(=O)Nc2ccccc2C(=O)NC2CCC(C)CC2)SCCO1 (stereo not drawn)	none (no result: KCC2 mod, Rad51 HR inh)
COc1ccc(/C=N/NC(=O)c2c(C)nc3ccc(Br)cn23)cc1OC	none
COc1cccc(-c2nc(CS(=O)(=O)CC(=O)NCCCN3CCc4ccccc4C3)c(C)o2)c1	KCC2 mod -3.9
Cc1cccc(C)c1OCC(O)CN1CCC(CN2C(=O)c3cccc4cccc(c34)C2=O)CC1 (stereo not drawn)	CHT inh -6.3
O=C(NN=C(Cc1ccccc1)Cc1ccccc1)c1ccc(F)cc1	KCC2 mod 7.7
O=c1c2c(nc3c(-c4ccccc4)c[nH]n13)CCCC2	KCC2 mod 2.8
O=C(CSc1nc2ccccc2c(=O)n1Cc1ccco1)NCc1ccccc1	KCC2 mod 4 (no result: Rad51 HR inh)
COc1ccc(OC)c(Nc2nc(NCCCN(C)C)nc(N)c2[N+](=O)[O-])c1	Rad51 HR inh 41
COCCCNc1nc(N)c([N+](=O)[O-])c(Nc2cc(OC)ccc2OC)n1	none (no result: Rad51 HR inh)
Cc1ccc(-c2csc3ncnc(-n4nnc5ccccc54)c23)cc1C	none
Cc1nn(S(=O)(=O)c2cccs2)c(C)c1Sc1ccc([N+](=O)[O-])cc1	none
Cc1c(NC(=O)/C(C#N)=C/c2ccc(-c3ccccc3Cl)o2)c(=O)n(-c2ccccc2)n1C	none
COc1ccc2c(c1)cc1n2CCN2CCCN=C12	CHT inh -6.2 (no result: KCC2 mod)
Cc1cccc(-n2c(-c3csc(C(C)C)c3)n[nH]c2=S)c1	KCC2 mod 7.6
COc1ccc2cc(CCNC(=O)c3ccc(S(=O)(=O)N4CCCC4)cc3)c(=O)[nH]c2c1	none (no result: KCC2 mod, Rad51 HR inh)
O=C(NC(=S)Nc1ccccn1)c1cc(-c2ccccc2)nc2ccccc12	KCC2 mod 22
O=C(N/N=C\c1cc(Br)c(Br)o1)c1cncc(Br)c1	KCC2 mod 16
COc1cccc(-c2nc(-c3ccccc3)c(-c3ccccc3)[nH]2)c1OCC(=O)O	CHT inh -6.6 (no result: KCC2 mod, Rad51 HR inh)

Bioassay records as filed in PubChem BioAssay.
